Among the data in ChEMBL document CHEMBL1131460, “2-substituted (2SR)-2-amino-2-((1SR,2SR)-2-carboxycycloprop-1-yl)glycines as potent and selective antagonists of group II metabotropic glutamate receptors. 2. Effects of aromatic substitution, pharmacological characterization, and bioavailability” (J Med Chem, 1998) are IC50 and Displacement values, retold here.

The nature of test [1]: Binding affinity for Group II Metabotropic glutamate receptor was measured using [3H]glutamate in rat forebrain membranes. The format is cell membranes, Membrane. The essentials: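 ACPD-sensitive [³H]glutamate binding to group II mGluRs in rat forebrain membranes, reported as IC50. Most values are single-point determinations; others are averages of two or three determinations. Values in parentheses are percent radioligand displacement at 1 μM.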

Test [2] concerns the target T1, Metabotropic glutamate receptor 3 (Homo sapiens, UniProt Q14832). In words: Effect on 1S,3R-ACPD-induced inhibition of forskolin stimulated cyclic-AMP in RGT cells expressing human Metabotropic glutamate receptor 3. The format is functional, cell-based.
In test [3] the target is T2, Metabotropic glutamate receptor 2 (Homo sapiens, UniProt Q14416). In words: Effect on 1S,3R-ACPD-induced inhibition of forskolin stimulated cyclic-AMP in RGT cells expressing human Metabotropic glutamate receptor 2. The test is classed as functional, cell-based.
T2 sequence (Q14416 whole entry): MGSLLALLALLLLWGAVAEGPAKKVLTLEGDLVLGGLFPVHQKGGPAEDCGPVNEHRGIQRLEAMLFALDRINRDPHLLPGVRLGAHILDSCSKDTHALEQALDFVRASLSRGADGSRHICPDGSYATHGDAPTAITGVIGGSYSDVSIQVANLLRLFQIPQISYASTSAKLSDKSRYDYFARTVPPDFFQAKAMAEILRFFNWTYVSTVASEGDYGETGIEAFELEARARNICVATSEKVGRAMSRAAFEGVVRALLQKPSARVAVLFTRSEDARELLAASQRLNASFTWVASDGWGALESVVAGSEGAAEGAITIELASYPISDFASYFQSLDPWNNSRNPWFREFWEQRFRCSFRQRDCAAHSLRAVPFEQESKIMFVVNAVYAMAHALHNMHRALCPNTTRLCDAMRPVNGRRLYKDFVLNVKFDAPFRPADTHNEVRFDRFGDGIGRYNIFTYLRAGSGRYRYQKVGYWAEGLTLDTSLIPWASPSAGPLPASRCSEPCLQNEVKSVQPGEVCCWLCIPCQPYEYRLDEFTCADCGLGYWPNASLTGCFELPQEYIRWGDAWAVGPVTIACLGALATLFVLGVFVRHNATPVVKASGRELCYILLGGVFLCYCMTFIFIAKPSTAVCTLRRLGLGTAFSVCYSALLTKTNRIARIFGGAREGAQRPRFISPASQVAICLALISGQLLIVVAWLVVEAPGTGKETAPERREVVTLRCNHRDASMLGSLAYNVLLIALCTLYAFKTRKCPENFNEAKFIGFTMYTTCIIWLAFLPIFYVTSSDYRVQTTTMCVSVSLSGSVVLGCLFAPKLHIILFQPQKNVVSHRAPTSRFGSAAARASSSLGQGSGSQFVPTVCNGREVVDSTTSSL
The target in test [4] is T1, Metabotropic glutamate receptor 3. In words: Compound was tested its ability to block 1S,3R-ACPD-induced inhibition of forskolin stimulated cyclic-AMP in RGT cells transfected with human Metabotropic glutamate receptor 3; Agonist. The test is classed as functional, cell-based. The essentials: (§1)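 RGT cells transfected with human mGluR2 or mGluR3 were used. Forskolin-stimulated cyclic AMP was inhibited by (1S,3R)-ACPD, and compounds were tested for antagonism of this inhibition, giving IC50.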

In test [5] the target is T2, Metabotropic glutamate receptor 2. Briefly: Compound was tested its ability to block 1S,3R-ACPD-induced inhibition of forskolin stimulated cyclic-AMP in RGT cells transfected with human Metabotropic glutamate receptor 2; Agonist. The test is classed as functional, cell-based. The essentials:
as §1

As usually defined, the IC50 is the concentration that inhibits the measured activity by half. A higher IC50 goes with a need for much substance.

T1 sequence (Q14832 whole entry): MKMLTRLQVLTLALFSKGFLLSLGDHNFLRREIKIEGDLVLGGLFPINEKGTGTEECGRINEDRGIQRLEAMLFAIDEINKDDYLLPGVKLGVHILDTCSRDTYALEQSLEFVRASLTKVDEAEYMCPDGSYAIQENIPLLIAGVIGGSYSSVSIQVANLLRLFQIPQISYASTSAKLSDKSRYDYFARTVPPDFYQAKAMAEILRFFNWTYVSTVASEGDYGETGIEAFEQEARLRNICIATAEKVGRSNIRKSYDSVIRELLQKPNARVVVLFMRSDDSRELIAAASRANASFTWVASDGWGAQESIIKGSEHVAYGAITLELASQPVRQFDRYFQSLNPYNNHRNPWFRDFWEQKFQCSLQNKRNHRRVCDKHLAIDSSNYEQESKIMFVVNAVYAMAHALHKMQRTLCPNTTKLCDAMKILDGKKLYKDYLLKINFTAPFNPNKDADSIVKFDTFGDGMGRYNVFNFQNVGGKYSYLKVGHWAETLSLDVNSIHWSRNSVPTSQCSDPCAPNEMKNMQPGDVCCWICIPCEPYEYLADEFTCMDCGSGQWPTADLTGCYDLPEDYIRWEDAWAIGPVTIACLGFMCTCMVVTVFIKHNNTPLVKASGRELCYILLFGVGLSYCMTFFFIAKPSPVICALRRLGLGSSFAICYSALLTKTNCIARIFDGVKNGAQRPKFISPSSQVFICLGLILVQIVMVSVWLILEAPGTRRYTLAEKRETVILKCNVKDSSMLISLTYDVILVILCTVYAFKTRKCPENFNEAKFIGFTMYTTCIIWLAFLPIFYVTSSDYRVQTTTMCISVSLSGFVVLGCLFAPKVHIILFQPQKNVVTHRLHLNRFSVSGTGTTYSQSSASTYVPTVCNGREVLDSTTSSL

Compound `N[C@@](CCc1ccccc1O)(C(=O)O)C1C[C@@H]1C(=O)O` (some centres undefined) displayed an IC50 in test [1] of 220 nM.

On to `NC(CC(c1ccccc1)c1ccccc1)(C(=O)O)[C@@H]1C[C@H]1C(=O)O` (single isomer, unassigned), for which the Displacement in test [1] (Membrane) worked out at 0%. As for `CS(=O)(=O)c1cccc(CC[C@](N)(C(=O)O)C2C[C@@H]2C(=O)O)c1` (some centres undefined) [listing 1 of 2 here], the concentration for half-maximal inhibition (IC50) in test [1] was determined as 2400 nM. As to `N[C@@](CCc1ccc(Br)cc1)(C(=O)O)C1C[C@@H]1C(=O)O` (some centres undefined), the IC50 in test [1] is 680 nM. The same measure, in the same setting: the result for `N[C@@](CCc1c(Cl)cccc1Cl)(C(=O)O)C1C[C@@H]1C(=O)O` (some centres undefined) reads 710 nM; that for `N[C@@](CC(c1ccccc1)c1ccccc1)(C(=O)O)[C@H]1C[C@@H]1C(=O)O`, 2000 nM.

`N[C@](CC(c1ccccc1)c1ccccc1)(C(=O)O)[C@H]1C[C@@H]1C(=O)O`: the values for the half-inhibitory concentration (IC50) in test [2], in test [3] and in test [1] were 170 nM, 220 nM and 35 nM, respectively. Consider `N[C@@](CCc1cc(F)ccc1F)(C(=O)O)C1C[C@@H]1C(=O)O` (some centres undefined), for which the half-maximal inhibitory concentration (IC50) in test [1] came to 290 nM. With `N[C@@](CCc1c(F)c(F)c(F)c(F)c1F)(C(=O)O)C1C[C@@H]1C(=O)O` (some centres undefined), the half-maximal inhibitory concentration (IC50) in test [1] came out at 370 nM. Same read-out and setting: in the case of `Cc1ccccc1CC[C@](N)(C(=O)O)C1C[C@@H]1C(=O)O` (some centres undefined) it was 570 nM; in that of `N[C@@](CCc1cc(F)cc(F)c1)(C(=O)O)C1C[C@@H]1C(=O)O` (some centres undefined), 21 nM; in that of `N[C@@](CCc1cccc(Oc2ccccc2)c1)(C(=O)O)C1C[C@@H]1C(=O)O` (some centres undefined), 220 nM. Same read-out and setting: in the case of `CC(C)(C)c1cccc(CC[C@](N)(C(=O)O)C2C[C@@H]2C(=O)O)c1` (some centres undefined) it was over 10000 nM; in that of `N[C@](CC1c2ccccc2Oc2ccccc21)(C(=O)O)C1C[C@H]1C(=O)O` (stereo in doubt; 174), 4200 nM.

In the case of `N[C@@](CCc1ccc(C(=O)O)cc1)(C(=O)O)C1C[C@@H]1C(=O)O` (some centres undefined), the IC50 in test [1] came to 370 nM.

As for `N[C@@](CCc1ccccc1Cl)(C(=O)O)C1C[C@@H]1C(=O)O` (some centres undefined), the 50% inhibitory concentration (IC50) in test [1] is 260 nM. With `N[C@@](CCc1ccccc1F)(C(=O)O)C1C[C@@H]1C(=O)O` (some centres undefined), in test [1], the 50% inhibitory concentration (IC50) was 310 nM.

For `COc1cc(CC[C@](N)(C(=O)O)C2C[C@@H]2C(=O)O)cc(OC)c1` (some centres undefined), the half-inhibitory concentration (IC50) in test [1] was determined as 110 nM.

`COc1ccc(CC[C@](N)(C(=O)O)C2C[C@@H]2C(=O)O)cc1OC` (some centres undefined) showed a 50% inhibitory concentration (IC50) in test [1] of 460 nM. Compound `N[C@](CC1c2ccccc2Oc2ccccc21)(C(=O)O)C1C[C@H]1C(=O)O` (stereo in doubt; 173) gave a 50% inhibitory concentration (IC50) in test [1] of 860 nM.

In the case of `N[C@@](CCc1ccc(F)cc1)(C(=O)O)C1C[C@@H]1C(=O)O` (some centres undefined), the results for the half-inhibitory concentration (IC50) in test [2], in test [3] and in test [1] were 210 nM, 180 nM and 22 nM, respectively. Consider `N[C@@](CCc1cccc(C2CCCC2)c1)(C(=O)O)C1C[C@@H]1C(=O)O` (some centres undefined), for which the half-maximal inhibitory concentration (IC50) in test [1] is over 10000 nM. Same read-out and setting: the result for `Cc1cccc(CC[C@](N)(C(=O)O)C2C[C@@H]2C(=O)O)c1` (stereo in doubt; 180) reads 12 nM. In test [1], `COc1ccc(CC[C@](N)(C(=O)O)C2C[C@@H]2C(=O)O)cc1` (some centres undefined) gave a half-inhibitory concentration (IC50) of 1400 nM.

`N[C@@](CCc1ccc(Cl)cc1)(C(=O)O)C1C[C@@H]1C(=O)O` (some centres undefined) yielded an IC50 in test [1] of 410 nM.

Turning to `N[C@@](CCc1ccc(-c2ccccc2)cc1)(C(=O)O)C1C[C@@H]1C(=O)O` (some centres undefined), the IC50 in test [1] turned out to be 1500 nM.

Turning to `COc1cccc(CC[C@](N)(C(=O)O)C2C[C@@H]2C(=O)O)c1OC` (some centres undefined), the 50% inhibitory concentration (IC50) in test [1] was 4900 nM. For the compound `N[C@@](CCc1cccc(Cl)c1)(C(=O)O)C1C[C@@H]1C(=O)O` (some centres undefined), the half-maximal inhibitory concentration (IC50) in test [2] turned out to be 180 nM; in test [3] it was 180 nM; in test [1] it was 100 nM.

`N[C@@H](C(=O)O)C1C[C@@H]1C(=O)O` (some centres undefined): the half-inhibitory concentration (IC50) result in test [4] was “Agonist”; in test [5], “Agonist”; in test [1], 470 nM. `COc1ccc(OC)c(CC[C@](N)(C(=O)O)C2C[C@@H]2C(=O)O)c1` (some centres undefined): the half-maximal inhibitory concentration (IC50) in test [1] is 170 nM. Compound `N[C@@](CCc1ccccc1Oc1ccccc1)(C(=O)O)C1C[C@@H]1C(=O)O` (some centres undefined) gave a half-inhibitory concentration (IC50) in test [1] of 360 nM. Turning to `NC(CCc1cccc(C(=O)O)c1)(C(=O)O)[C@H]1C[C@@H]1C(=O)O` (some centres undefined), the IC50 was determined as 80 nM in test [2], 1800 nM in test [3] and 77 nM in test [1]. Compound `COc1ccccc1CC[C@](N)(C(=O)O)C1C[C@@H]1C(=O)O` (some centres undefined) came in with an IC50 in test [1] of 170 nM.

On to `N[C@@](CCc1ccccc1C(F)(F)F)(C(=O)O)C1C[C@@H]1C(=O)O` (some centres undefined), for which, in test [1], the IC50 worked out at 480 nM. Still for that read-out and setting: in the case of `N[C@@](CCc1ccc(F)c(F)c1)(C(=O)O)C1C[C@@H]1C(=O)O` (some centres undefined) it was 34 nM. The same measure, in the same setting: in the case of `N[C@@](CCc1ccc(Cl)c(Cl)c1)(C(=O)O)C1C[C@@H]1C(=O)O` (some centres undefined) it was 67 nM. For the compound `Nc1cccc(CC[C@](N)(C(=O)O)C2C[C@@H]2C(=O)O)c1` (some centres undefined), the IC50 in test [2] is 200 nM; in test [3], 3100 nM. As for `N[C@@](CCc1cccc(O)c1)(C(=O)O)C1C[C@@H]1C(=O)O` (some centres undefined), the 50% inhibitory concentration (IC50) in test [2] turned out to be 260 nM; in test [3] it was 1000 nM; in test [1], 150 nM. As to `N[C@@](CCc1ccc(F)cc1F)(C(=O)O)C1C[C@@H]1C(=O)O` (some centres undefined), in test [1], the IC50 was 63 nM. The same measure, in the same setting: in the case of `CCCc1cccc(CC[C@](N)(C(=O)O)C2C[C@@H]2C(=O)O)c1` (some centres undefined) it was 570 nM; in that of `NC(CCc1ccccc1)(C(=O)O)[C@H]1C[C@@H]1C(=O)O` (some centres undefined), 320 nM. On to `CS(=O)(=O)c1cccc(CC[C@](N)(C(=O)O)C2C[C@@H]2C(=O)O)c1` (some centres undefined) [listing 2 of 2 here], for which the values for the IC50 in test [2], in test [3] and in test [1] were 180 nM, 190 nM and 110 nM, respectively. In test [1], `N[C@@](CCc1cccc(-c2ccccc2)c1)(C(=O)O)C1C[C@@H]1C(=O)O` (some centres undefined) registered a half-maximal inhibitory concentration (IC50) of 510 nM. For `COc1cccc(CC[C@](N)(C(=O)O)C2C[C@@H]2C(=O)O)c1` (some centres undefined), the IC50 in test [2] was 160 nM; in test [3], 430 nM; in test [1], 94 nM.

In test [1], `N[C@@](CCc1ccc(Cl)cc1Cl)(C(=O)O)C1C[C@@H]1C(=O)O` (some centres undefined) showed a half-inhibitory concentration (IC50) of 220 nM. In test [1], `N[C@@](CCc1cccc(Br)c1)(C(=O)O)C1C[C@@H]1C(=O)O` (some centres undefined) yielded an IC50 of 69 nM. The same measure, in the same setting: the result for `N[C@@](CCc1cccc(F)c1)(C(=O)O)C1C[C@@H]1C(=O)O` (some centres undefined) reads 160 nM; that for `Cc1cccc(CC[C@](N)(C(=O)O)C2C[C@@H]2C(=O)O)c1` (stereo in doubt; 104), 89 nM. `N[C@@](CCc1ccc(O)cc1)(C(=O)O)C1C[C@@H]1C(=O)O` (some centres undefined): the concentration for half-maximal inhibition (IC50) in test [1] was 300 nM. Same read-out and setting: the result for `N[C@@](CC1c2ccccc2Oc2ccccc21)(C(=O)O)[C@H]1C[C@@H]1C(=O)O` reads 530 nM; that for `N[C@@](CCc1cc(Cl)cc(Cl)c1)(C(=O)O)C1C[C@@H]1C(=O)O` (some centres undefined), 29 nM; that for `N[C@@](CCc1cccc(F)c1F)(C(=O)O)C1C[C@@H]1C(=O)O` (some centres undefined), 130 nM. `Cc1ccc(CC[C@](N)(C(=O)O)C2C[C@@H]2C(=O)O)cc1` (some centres undefined) displayed an IC50 in test [1] of 590 nM. Turning to `N[C@@](CCc1cccc(C(F)(F)F)c1)(C(=O)O)C1C[C@@H]1C(=O)O` (some centres undefined), the IC50 in test [2] was 420 nM; in test [3] it was 220 nM; in test [1], 140 nM. The compound `CSc1cccc(CC[C@](N)(C(=O)O)C2C[C@@H]2C(=O)O)c1` (some centres undefined) had a half-inhibitory concentration (IC50) in test [1] of 410 nM.
